# About 1,100 (0.33%) of roughly 330,000 compounds were called active. The full list was thinned out, with actives kept by preference. A number with no mark means an inactive call.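 How the source made its calls: active means versus positive control, 20 µM dose yields 30% or more activation; inactive means the rest.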
# Test: IRE1-XBP1 pathway stimulators – cell-based, CHO-XBP1 luciferase reporter, luminescence, uHTS, primary screen (AID 463104);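 further: 100% = tunicamycin at 10 µg/mL and 0% = DMSO only wells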
# Conditions: IRE1-XBP1 UPR activation, at 20 µM, active compounds read high, percent of tunicamycin response, DMSO as zero
# In short: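 Material: IRE1-XBP1 luciferase reporter CHO line / Quantity: one thousand reporter cells per well / Buffer or medium: F12 with 10% serum / Compound: 20 µM single concentration, DMSO 1% / Times: 6 h treatment, 37 °C / Detection: Steady-Glo luciferase glow luminescence, 10 min after reagent addition / Benchmarks: tunicamycin high, DMSO low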
row,SMILES,activation
1,CC(C)=CCCC1(C)C=Cc2c(ccc3c2[nH]c2cc(O)c(C)cc23)O1 (configuration not stated),46.1% (active)
2,CC(C)Oc1ccc(S(=O)(=O)N2CCOCC2)cc1NC(=O)C1CSC2(C)CCC(=O)N12 (configuration not stated),-2.58%
3,CCCc1cc(=O)[nH]c2nnc(SCC(=O)Nc3nnc(SCC)s3)n12,-0.61%
4,COc1ccc2sc(N(CCCN(C)C)C(=O)c3ccc(S(=O)(=O)N(C)C4CCCCC4)cc3)nc2c1,1.32%
5,C=CCN(CC=C)S(=O)(=O)c1ccc(C(=O)Nc2nc3c(s2)CCc2ccccc2-3)cc1,35.1% (active)
6,COC(=O)c1ccc(COc2ccc(/C=N/NC(=O)C(=O)Nc3ccc(OC)cc3)cc2OC)o1,-0.77%
7,CC1CCN(C(=O)COC(=O)c2cc(=O)[nH]c3ccccc23)CC1,-0.76%
8,O=C(COC(=O)c1ccccn1)Nc1cccc2ccccc12,-3.78%
9,COc1ccc(C2=NN(C(=O)c3ccccc3C(=O)O)C(c3ccccc3O)C2)cc1 (configuration not stated),-1.79%
10,O=C(C[C@H]1C/C=C\C[C@@H](NC(=O)OCC2c3ccccc3-c3ccccc32)C(=O)O[C@@H](c2ccccc2)CNC1=O)N[C@H](CO)Cc1ccccc1,100% (active)
11,Nc1nc(CC(=O)CSc2ccc(Cl)cc2)nc(Nc2ccc(F)cc2)n1,75% (active)
12,Cc1c(C(=O)Nc2ccccn2)oc2ccc(Br)cc12,0.16%
13,CC1CCCCC1NC(=O)CN1CCC(O)(c2ccc3c(c2)OCO3)CC1 (configuration not stated),-2.34%
14,Nc1c(NCCc2ccccc2)c2ccccc2oc1=O,-1.1%
15,CN(c1cccc(NC(=O)Nc2ccc(Cl)cc2)c1)S(C)(=O)=O,33.6% (active)
16,COC(=O)c1c(NC(=O)CN2CCN(S(=O)(=O)c3ccccc3[N+](=O)[O-])CC2)sc2c1CCC(C)C2 (configuration not stated),-0.95%
17,CC(C)(C)OC(=O)C[C@@H]1C/C=C\C[C@@H](CC(=O)N[C@H](CO)Cc2ccccc2)C(=O)NC[C@@H](c2ccccc2)OC1=O,-1.85%
18,Cc1ccc(CSCCNC(=O)CN(c2ccc(F)cc2)S(C)(=O)=O)cc1,-2.57%
19,Cc1cc(NC(=O)CSc2nnc(-c3ccco3)n2N)no1,1.89%
20,c1ccc(-n2nnnc2NC2CCCCCC2)cc1,-3.04%
21,O=C(Nc1ccc2nc3n(c(=O)c2c1)CCCCC3)c1ccccc1Cl,45.2% (active)
22,COc1ccc(CN2C(CC(=O)Nc3cccnc3)c3ccc(C(F)(F)F)cc3S2(=O)=O)cc1 (configuration not stated),-0.27%

row,SMILES,activation
1,CCN1N=C(c2ccccc2)CCC1=O,0.24%
2,COC(=O)c1c(NC(=O)COc2ccc(Cl)cc2Cl)sc2c1CC(C)(C)NC2(C)C,74.2% (active)
3,COc1ccc(Nc2cc(C)nc(-n3nc(C)cc3C)n2)cc1,121% (active)
4,Cc1nc2cc(NC(=O)CSc3nc4c(C)cccc4cc3C#N)ccc2s1,30.2% (active)
5,Cc1cccc(NC(=O)CSC(N)=O)c1C,0.46%
6,COCCN1C(=O)N[C@@H](CCc2ccccc2)[C@H](C(C)=O)[C@H]1C,0.9%
7,CS(=O)(=O)N(CC(=O)N/N=C/c1ccccn1)c1ccc(Oc2ccccc2)cc1,1.21%
8,N#Cc1ccc(Oc2ccc(C(F)(F)F)cc2NC(=O)c2ccc(F)cc2)cc1,0.22%
9,Cc1cccc(NC(=O)c2ccc(S(=O)(=O)N(C)c3ccccc3)cc2)n1,-2.2%
10,COc1cc(C(=O)NC2CCN(C)CC2)ccc1Nc1ncc2c(n1)N(C1CCC(O)CC1)CCC(=O)N2C (configuration not stated),-2.3%
11,COc1ccc(CNC(=O)CCC(=O)Nc2nnc(C(C)C)s2)cc1,2.87%
12,CSc1ccccc1NC(=O)C(C)N1C(=O)c2ccccc2S1(=O)=O (configuration not stated),0.16%
13,COCCCNc1nc2c(-c3cccc(C)c3)nnn2c2ccc(Cl)cc12,26.4%
14,Cc1ccc(Cc2cnc(NC(=O)/C(C#N)=C/c3ccc(-c4cccc([N+](=O)[O-])c4)o3)s2)cc1,131% (active)
15,O=C(Nc1ccc2nc3n(c(=O)c2c1)CCCC3)c1ccc(Cl)nc1,2.35%
16,Oc1cccc2ccc(/C=C/c3ccc(Br)s3)nc12,54.5% (active)
17,COc1ccc(-c2nc3ccccc3n2CCC(C)C)cc1OC,-2.77%
18,COc1ccc(NC(=O)CN(C)C(=O)/C=C/c2cn(Cc3ccccc3)nc2-c2cccnc2)cc1,-0.51%
19,CCOC(=O)N1CCN(CC(=O)n2c(C)c(C)c3ccccc32)CC1,1.59%
20,CCOc1ccc(S(=O)(=O)Nc2cccc(C(=O)NCC3(N4CCCCC4)CCCCC3)c2)cc1,66.6% (active)
21,CCOC(=O)N1CCN(C(=O)c2n[nH]c(=O)c3ccccc23)CC1,-2.8%
22,COCCNC(=O)c1ccc(Cn2c(SCC(=O)NCC3CCCO3)nc3ccc(Br)cc3c2=O)cc1 (configuration not stated),-6.18%

row,SMILES,activation
1,N#CC(=C1CCCC1)c1nc(-c2ccc(Cl)cc2)cs1,-2.04%
2,CCOC(=O)N1CCN(C(=O)Cn2cnc3ccccc3c2=O)CC1,-3.17%
3,c1ccc2c(c1)C(=NC1CCCCC1)NC2=NC1CCCCC1,3.14%
4,CN(c1ccccc1)S(=O)(=O)c1cccc(NC(=O)Cc2ccc(Cl)cc2)c1,-1.79%
5,COc1cc(NC(=O)c2cncc(-c3ccc(C#N)cc3)c2)cc(C(=O)Nc2cccc(C(F)(F)F)c2)c1,125% (active)
6,CCN(CC(=O)NCc1ccc(Cl)cc1)C(=O)CSc1ccccc1,-3.45%
7,CC(C)(C)n1nc(Cc2cccc3ccccc23)c(C#N)c1N,3.6%
8,CCCN1CCn2c3c(c4cc(Br)ccc42)CCCC31 (configuration not stated),-0.93%
9,Cc1ccc(SC(CC(=O)c2ccc(C(C)(C)C)cc2)C(=O)O)cc1 (configuration not stated),0.27%
10,COC(=O)C1=C(O)/C(=C/c2ccc(OCC(=O)Nc3ccccc3)cc2)N=C1C,-5.1%
11,Cc1cc(N2CCOCC2)nc2ccc(NC(=S)N3CCN(Cc4ccccc4)CC3)cc12,-2.17%
12,COc1cc(NC(=O)c2[nH]cnc2C(N)=O)cc(C(=O)Nc2cccc(C(F)(F)F)c2)c1,-2.27%
13,C=CCNc1nc(N)c([N+](=O)[O-])c(NC2CCCCC2)n1,32% (active)
14,CCCCC(O)(CCCC)C(=O)NN(C(=O)CCl)c1ccccc1,-0.49%
15,CC(C)N(C(=O)[C@H]1C[C@H](CC(=O)NCCC2=CCCCC2)C(=O)N2CCc3c([nH]c4cc(CCC(=O)N(C)C)ccc34)[C@]12C)C(C)C,-2.39%
16,CCOC(=O)N1CCC(O)(c2cc(C)c(C)cc2C)CC1,0.36%
17,CCOC(=O)c1c(NC(=O)CNC2CCCc3ccccc32)sc(C(N)=O)c1C (configuration not stated),39.6% (active)
18,Cc1cccc(Nc2nc3c(S(=O)(=O)c4ccccc4)nnn3c3ccccc23)c1C,94% (active)
19,CCCNC(=O)CCn1nc(-c2ccccc2)c2ccccc2c1=O,1.25%
20,Nc1nc(Nc2ccccc2F)nc(NC2CCCCC2)c1[N+](=O)[O-],11.1%
21,Cc1cc(NC(=O)Nc2c[nH]c(=O)[nH]c2=O)ccc1Br,-0.89%
22,CCOc1ccccc1C1CC(c2cccc(NS(C)(=O)=O)c2)=NN1C(=O)c1ccccc1 (configuration not stated),-3.45%

row,SMILES,activation
1,Cc1ccc(/C=C/C(=O)OCC(=O)Nc2cccnc2Cl)cc1,-1.42%
2,N#CC(=C1SC=CS1)c1nc(-c2ccccc2)cs1,30.8% (active)
3,CC(C)NC(=O)CCCn1c(=S)[nH]c2cc3c(cc2c1=O)OCO3,0.7%
4,Cc1ccc(C)c(N2CCN(C(=O)CCCCCn3c(=S)[nH]c4ccc(N5CCOCC5)cc4c3=O)CC2)c1,-5.18%
5,Cc1cc(NC(=O)COc2ccccc2C#N)no1,6.89%
6,COc1ccc(C(=O)OCC(=O)N2CC(=O)Nc3ccccc32)cc1Br,0.2%
7,COc1ccc(S(=O)(=O)N(CC(=O)N/N=C/c2ccccc2C(=O)O)c2ccccc2OC)cc1,-1.28%
8,Cc1ccc(C)c(NC(=O)CN(C)C(=O)c2ccc3ncsc3c2)c1,-1.06%
9,Cc1cccc(OCCCC(=O)Nc2ccc(S(=O)(=O)N3CCCC3)cc2)c1,-0.19%
10,Cc1nc2c(ncn2-c2ccccc2)c(=O)n1NC(=O)CN1CCCC1,0.65%
11,CC(=O)C1(C)N(O)C(C)(C)C(c2cccs2)=[N+]1[O-] (configuration not stated),-1.47%
12,Cc1noc(C)c1S(=O)(=O)Nc1cc(C(F)(F)F)ccc1N1CCOCC1,-0.99%
13,Cc1ccc(NC(=O)c2cccs2)cc1S(=O)(=O)N(C)C,1.24%
14,Cc1ccc(-n2c(O)c(C=Nc3ccc(S(=O)(=O)Nc4ncccn4)cc3)c3ccccc3c2=O)cc1C,-1.86%
15,Cn1c2ccccc2c2c(C(=O)N3CCN(c4ccc(F)cc4)CC3)cn(C3CCCC3)c(=O)c21,6.07%
16,Cc1ccc(C)c(NC(=O)c2ccc3nccnc3c2)c1,0.85%
17,O=C(COc1ccc(Cl)cc1)Nc1ccc2oc(=O)ccc2c1,-0.7%
18,Cc1cccc(C)c1NC(=O)C1(N(C(=O)c2ccccn2)c2ccc(O)cc2)CCCCC1,-2.28%
19,CCN(CC)C(=O)CSC1c2ccccc2C(=O)N1c1ccccc1 (configuration not stated),0.81%
20,CCOC(=O)/C=C/c1ccc(C(F)(F)F)cc1S(=O)(=O)NC(C)(C)C,3.87%
21,c1ccc(-c2csc(N3CCc4ccccc4C3)n2)cc1,2.31%

# From PubChem BioAssay AID463104 (Sanford-Burnham Center for Chemical Genomics, 2010)
